Data taken from ChEMBL document CHEMBL4014350, “Alkoxyurea-Based Histone Deacetylase Inhibitors Increase Cisplatin Potency in Chemoresistant Cancer Cell Lines” (J Med Chem, 2017).

Columns and labels:
[1] = target: T1, Histone deacetylase 1/6 (Homo sapiens) (UniProt Q13547+Q9UBN7); test: Inhibition of HDAC1/HDAC6 in human Cal27CisR cells assessed as potentiation of 5 uM cisplatin-induced cytotoxicity by measuring combination index at 600 uM preincubated for 48 hrs followed by cisplatin treatment measured after 72 hrs by MTT assay; format: cell-based
How it was run: (§1)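 Cal27 and cisplatin-resistant Cal27CisR cells were preincubated with the HDAC inhibitor for 48 h, then given cisplatin in combination. Viability was read by MTT after 72 h. The combination index was computed by the Chou–Talalay method: CI > 1 is antagonism, CI = 1 is additive, and CI < 0.9 is synergism. Points with fraction affected below 0.20 were flagged.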

[2] = target: T1, Histone deacetylase 1/6 (Homo sapiens); test: Inhibition of HDAC1/HDAC6 in human Cal27CisR cells assessed as potentiation of 1 uM cisplatin-induced cytotoxicity by measuring combination index at 500 nM preincubated for 48 hrs followed by cisplatin treatment measured after 72 hrs by MTT assay
[3] = target: Histone deacetylase 4 (Homo sapiens, UniProt P56524); test: Inhibition of recombinant human N-terminal GST-tagged/C-terminal His-tagged HDAC4 expressed in insect cells using Boc-K(Ac)-AMC as substrate by fluorescence assay
[4] = target: T1, Histone deacetylase 1/6 (Homo sapiens); test: Inhibition of HDAC1/HDAC6 in human Cal27CisR cells assessed as potentiation of 20 uM cisplatin-induced cytotoxicity by measuring combination index at 500 nM preincubated for 48 hrs followed by cisplatin treatment measured after 72 hrs by MTT assay
[5] = system: CAL-27; test: Potentiation of 1 uM cisplatin-induced cytotoxicity against human CAL27 cells assessed as decrease in cell viability by measuring combination index at 800 uM preincubated for 48 hrs followed by cisplatin treatment measured after 72 hrs by MTT assay; format: functional
How it was run: (§2)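 HDAC inhibitor was added 48 h before cisplatin, then cells were exposed to cisplatin for 72 h and viability was read by MTT assay. Combination index was computed by the Chou–Talalay method: CI > 1 is antagonism, CI = 1 additive, CI < 0.9 synergism. Points with fraction affected below 0.20 were flagged.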

[6] = target: T1, Histone deacetylase 1/6 (Homo sapiens); test: Inhibition of HDAC1/HDAC6 in human Cal27CisR cells assessed as potentiation of 5 uM cisplatin-induced cytotoxicity by measuring combination index at 700 uM preincubated for 48 hrs followed by cisplatin treatment measured after 72 hrs by MTT assay; format: cell-based; how it was run: as §1
[7] = target: T1, Histone deacetylase 1/6 (Homo sapiens); test: Inhibition of HDAC1/HDAC6 in human Cal27CisR cells assessed as potentiation of 10 uM cisplatin-induced cytotoxicity by measuring combination index at 700 nM preincubated for 48 hrs followed by cisplatin treatment measured after 72 hrs by MTT assay
[8] = system: CAL-27; test: Potentiation of 2 uM cisplatin-induced cytotoxicity against human CAL27 cells assessed as decrease in cell viability by measuring combination index at 700 uM preincubated for 48 hrs followed by cisplatin treatment measured after 72 hrs by MTT assay; format: functional; conditions: in the assay text read “at 700 nM” for “at 700 uM”; how it was run: as §2
[9] = system: CAL-27; test: Potentiation of 1 uM cisplatin-induced cytotoxicity against human CAL27 cells assessed as decrease in cell viability by measuring combination index at 500 uM preincubated for 48 hrs followed by cisplatin treatment measured after 72 hrs by MTT assay; format: functional; how it was run: as §2
[10] = target: T1, Histone deacetylase 1/6 (Homo sapiens); test: Inhibition of HDAC1/HDAC6 in human Cal27CisR cells assessed as potentiation of 1 uM cisplatin-induced cytotoxicity by measuring combination index at 600 uM preincubated for 48 hrs followed by cisplatin treatment measured after 72 hrs by MTT assay; format: cell-based
How it was run: (§3)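 Cal27CisR cells preincubated 48 h with the HDAC inhibitor, then exposed to cisplatin for 72 h. Viability read by MTT. Combination index calculated by the Chou–Talalay method: CI > 1 antagonism, CI = 1 additive, CI < 0.9 synergism. Points with fraction affected below 0.20 are flagged. Values are the mean of three experiments.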

[11] = organism: Homo sapiens; test: Selectivity ratio of IC50 for HDAC in human A2780 cells to IC50 for HDAC in human A2780CisR cells; format: cell-based
[12] = target: T1, Histone deacetylase 1/6 (Homo sapiens); test: Inhibition of HDAC1/HDAC6 in human Cal27CisR cells assessed as potentiation of 3.16 uM cisplatin-induced cytotoxicity by measuring combination index at 500 nM preincubated for 48 hrs followed by cisplatin treatment measured after 72 hrs by MTT assay
[13] = system: A2780cisR; test: Antiproliferative activity against human A2780cisR cells measured after 72 hrs by MTT assay; format: functional, cell-based
[14] = organism: Homo sapiens; test: Selectivity ratio of IC50 for recombinant human N-terminal GST-tagged/C-terminal His-tagged HDAC4 to IC50 for full length human recombinant N-terminal GST-tagged HDAC6 expressed in baculovirus infected sf9 cells
How it was run: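 Ratio of isolated-enzyme IC50 values. The HDAC4 IC50 was determined in duplicate by an external contract service. The HDAC6 IC50 was the mean ± SD of three independent experiments.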

[15] = target: T1, Histone deacetylase 1/6 (Homo sapiens); test: Inhibition of HDAC1/HDAC6 in human Cal27CisR cells assessed as potentiation of 1 uM cisplatin-induced cytotoxicity by measuring combination index at 700 uM preincubated for 48 hrs followed by cisplatin treatment measured after 72 hrs by MTT assay; format: cell-based; how it was run: as §3
[16] = target: Histone deacetylase 1 (Homo sapiens, UniProt Q13547); test: Inhibition of recombinant full length human C-terminal FLAG/His-tagged HDAC1 expressed in baculovirus infected sf9 cells using Z-(Ac)Lys-AMC as substrate measured after 90 mins by fluorescence assay
[17] = Inhibition of HDAC in human Cal27CisR cells using Boc-Lys(epsilon-Ac)-AMC as substrate preincubated for 18 hrs followed by substrate addition measured after 3 hrs by fluorescence assay; format: cell-based

Sequence of Histone deacetylase 1 (Q13547 whole entry): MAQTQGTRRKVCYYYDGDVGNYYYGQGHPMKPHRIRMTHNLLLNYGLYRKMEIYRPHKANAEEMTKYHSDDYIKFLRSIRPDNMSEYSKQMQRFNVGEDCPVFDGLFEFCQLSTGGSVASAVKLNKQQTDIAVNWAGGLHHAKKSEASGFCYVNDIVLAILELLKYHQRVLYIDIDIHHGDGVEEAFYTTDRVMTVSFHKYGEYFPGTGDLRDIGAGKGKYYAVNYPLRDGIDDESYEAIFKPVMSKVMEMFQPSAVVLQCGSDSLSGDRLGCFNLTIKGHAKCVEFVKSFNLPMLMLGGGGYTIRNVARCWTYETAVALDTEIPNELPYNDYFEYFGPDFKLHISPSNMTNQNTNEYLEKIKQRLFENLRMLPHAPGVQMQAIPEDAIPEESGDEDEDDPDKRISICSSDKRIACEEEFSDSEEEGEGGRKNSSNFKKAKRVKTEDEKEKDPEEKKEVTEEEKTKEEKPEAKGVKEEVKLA
T1 sequence (Q13547 whole entry, looked up): as the sequence (Q13547 whole entry) above
T1 sequence (Q9UBN7 whole entry, looked up): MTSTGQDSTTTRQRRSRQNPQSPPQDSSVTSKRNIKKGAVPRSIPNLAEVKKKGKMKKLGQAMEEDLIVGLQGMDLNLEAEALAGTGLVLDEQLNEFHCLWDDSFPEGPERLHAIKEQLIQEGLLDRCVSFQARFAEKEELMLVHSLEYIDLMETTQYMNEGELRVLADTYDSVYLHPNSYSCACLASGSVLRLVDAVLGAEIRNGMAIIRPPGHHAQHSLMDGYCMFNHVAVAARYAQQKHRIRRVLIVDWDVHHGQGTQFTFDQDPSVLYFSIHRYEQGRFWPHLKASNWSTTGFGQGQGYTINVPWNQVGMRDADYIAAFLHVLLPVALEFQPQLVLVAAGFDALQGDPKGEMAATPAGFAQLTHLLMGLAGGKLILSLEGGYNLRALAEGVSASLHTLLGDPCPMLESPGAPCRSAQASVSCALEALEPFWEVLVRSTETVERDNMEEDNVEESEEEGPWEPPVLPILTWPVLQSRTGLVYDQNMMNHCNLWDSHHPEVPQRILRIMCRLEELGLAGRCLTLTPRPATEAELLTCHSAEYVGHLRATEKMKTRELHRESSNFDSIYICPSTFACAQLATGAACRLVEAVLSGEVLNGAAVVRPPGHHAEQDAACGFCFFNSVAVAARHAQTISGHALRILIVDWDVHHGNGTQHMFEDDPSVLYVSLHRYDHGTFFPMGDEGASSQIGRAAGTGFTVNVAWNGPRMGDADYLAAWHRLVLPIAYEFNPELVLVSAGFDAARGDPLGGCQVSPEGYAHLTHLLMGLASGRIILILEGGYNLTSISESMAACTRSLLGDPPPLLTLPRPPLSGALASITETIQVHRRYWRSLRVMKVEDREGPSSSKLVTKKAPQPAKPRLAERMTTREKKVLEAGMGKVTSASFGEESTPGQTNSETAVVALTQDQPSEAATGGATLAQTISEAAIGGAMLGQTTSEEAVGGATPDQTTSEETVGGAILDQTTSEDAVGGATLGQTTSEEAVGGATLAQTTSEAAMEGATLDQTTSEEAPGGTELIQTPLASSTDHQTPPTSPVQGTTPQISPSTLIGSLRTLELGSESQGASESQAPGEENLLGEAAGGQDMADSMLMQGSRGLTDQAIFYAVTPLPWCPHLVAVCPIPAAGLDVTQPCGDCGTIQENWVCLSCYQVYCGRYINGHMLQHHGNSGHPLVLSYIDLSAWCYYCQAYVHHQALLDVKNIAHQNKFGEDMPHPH
Sequence of Histone deacetylase 4 (P56524 whole entry): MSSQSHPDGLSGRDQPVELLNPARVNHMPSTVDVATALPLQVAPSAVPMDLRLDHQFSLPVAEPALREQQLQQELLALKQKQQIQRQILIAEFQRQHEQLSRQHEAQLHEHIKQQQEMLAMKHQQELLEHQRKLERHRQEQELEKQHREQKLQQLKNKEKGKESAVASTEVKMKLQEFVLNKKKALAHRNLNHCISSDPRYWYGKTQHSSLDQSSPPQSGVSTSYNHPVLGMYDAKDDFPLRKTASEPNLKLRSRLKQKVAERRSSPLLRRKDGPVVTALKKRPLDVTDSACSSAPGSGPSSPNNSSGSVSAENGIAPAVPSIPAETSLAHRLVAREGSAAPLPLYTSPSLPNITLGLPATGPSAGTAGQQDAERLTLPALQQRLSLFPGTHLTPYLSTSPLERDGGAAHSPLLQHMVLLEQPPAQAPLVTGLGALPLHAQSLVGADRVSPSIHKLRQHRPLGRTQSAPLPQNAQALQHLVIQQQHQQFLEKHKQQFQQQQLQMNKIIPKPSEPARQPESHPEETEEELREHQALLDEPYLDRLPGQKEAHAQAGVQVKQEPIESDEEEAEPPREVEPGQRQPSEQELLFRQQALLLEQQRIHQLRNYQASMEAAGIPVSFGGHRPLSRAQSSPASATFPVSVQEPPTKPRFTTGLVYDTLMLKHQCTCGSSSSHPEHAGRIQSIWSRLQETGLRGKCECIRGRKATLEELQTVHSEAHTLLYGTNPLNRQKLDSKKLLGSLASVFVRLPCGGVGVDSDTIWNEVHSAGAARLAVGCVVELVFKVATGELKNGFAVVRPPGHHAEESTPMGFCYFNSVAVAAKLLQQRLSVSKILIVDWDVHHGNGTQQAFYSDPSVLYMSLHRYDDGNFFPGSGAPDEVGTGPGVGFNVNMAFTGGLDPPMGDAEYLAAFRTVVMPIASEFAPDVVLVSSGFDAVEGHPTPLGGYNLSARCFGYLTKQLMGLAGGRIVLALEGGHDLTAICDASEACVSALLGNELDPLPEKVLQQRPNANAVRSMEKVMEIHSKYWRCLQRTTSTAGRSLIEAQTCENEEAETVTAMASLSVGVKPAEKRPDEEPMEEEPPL

IC50 [3] [nM] | IC50 [13] [nM] | IC50 [16] [nM] | IC50 [17] [nM] | SMILES | CI [1] | CI [2] | CI [4] | CI [5] | CI [6] | CI [7] | CI [8] | CI [9] | CI [10] | Ratio IC50 [11] | CI [12] | Ratio IC50 [14] | CI [15]
> 10000 | 400 | 51.9 | 700 | COc1cc(NC(=O)NOCCCCCC(=O)NO)c2ncccc2c1 | 0.6 | < 0.2 | 0.35 | 0.56 | 0.41 | 0.33 | 0.43 | 0.67 | < 0.2 | 2 to 3.4 | < 0.2 | > 3500 | < 0.2
> 10000 | 300 | 77.3 | 500 | COc1cc(NC(=O)NOCCCCCC(=O)NO)c2nccc(C)c2c1 | 0.25 | < 0.2 | 0.26 | 0.41 | 0.21 | 0.21 | 0.36 | 0.37 | < 0.2 | 2 to 3.4 | 0.71 | > 3500 | < 0.2
> 10000 | 400 | 43.2 | 500 | COc1cc(NC(=O)NOCCCCCC(=O)NO)c2nc(OC)cc(C)c2c1 | 0.2 | 0.56 | 0.2 | 0.69 | 0.23 | 0.2 | 0.6 | 0.5 | 0.56 | 2 to 3.4 | 0.26 | > 3500 | < 0.2
